Experimental data reported in ChEMBL document CHEMBL1177728, “Discovery and optimization of boronic acid based inhibitors of autotaxin” (J Med Chem, 2010).
Blank lines part the entries; values can stand above or below the molecule they belong to.

How the values were obtained:
Autotaxin [1] = target: T1, Autotaxin (Homo sapiens, UniProt Q13822); test: Inhibition of 6x-histidine-tagged human recombinant ATX expressed in HEK293 cells using bisP-nitrophenyl phosphate as a substrate; format: cell-based
Autotaxin [2] = target: T1, Autotaxin; test: Inhibition of 6x-histidine-tagged human recombinant ATX expressed in HEK293 cells assessed as lysophosphatidulcholine release; format: cell-based
Outline: (§1)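 LPC (18:1) choline release: ATX (~40 nM) secreted by transfected HEK293 cells into serum-free medium, TALON-purified, in 50 mM Tris-HCl pH 7.4 with 0.01% Triton X-100. Substrate added as 80 μM LPC with 10 mM MgCl2 and CaCl2, 3 h at 37 C.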

Autotaxin [3] = target: T1, Autotaxin; test: Inhibition of 6x-histidine-tagged human recombinant ATX expressed in HEK293 cells assessed as lysophosphatidulcholine release at 5 uM; format: cell-based
Outline: as §1, with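 “C. Choline read at 405 nm by choline oxidase/HRP/ABTS with compound-absorbance correction. IC50 over 10 concentrations (0.01–30 μM); inhibition at 5 μM final.” for “C.”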

Autotaxin [4] = target: T1, Autotaxin; test: Inhibition of 6x-histidine-tagged human recombinant ATX expressed in HEK293 cells assessed as residual activity using bisP-nitrophenyl phosphate as a substrate; values are per cent of control
Autotaxin [5] = target: T1, Autotaxin; test: Inhibition of 6x-histidine-tagged human recombinant ATX expressed in HEK293 cells at 5 uM by CPF assay; format: cell-based
Outline: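 FRET substrate CPF4 at 2 μM with purified His-tagged ATX (~40 nM), run as the bis-pNPP format (pH 7.8 Tris-buffered saline, BSA-FAF, 3 h at room temperature). Fluorescence excited at 355 nm, emission 460 and 520 nm. Inhibitor at 5 μM final.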

Autotaxin [6] = target: T1, Autotaxin; test: Inhibition of 6x-histidine-tagged human recombinant ATX expressed in HEK293 cells assessed as residual enzyme activity by lysophosphatidulcholine release assay; format: cell-based
Outline: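 Residual activity in the LPC (18:1) choline release assay with purified His-tagged ATX (~40 nM), pH 7.4 Tris with 0.01% Triton X-100, 3 h at 37 C. Inhibitor titrated at 10 concentrations, 0.01–30 μM. Choline detected at 405 nm via choline oxidase/HRP/ABTS.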

Autotaxin [7] = target: T1, Autotaxin; test: Inhibition of 6x-histidine-tagged human recombinant ATX expressed in HEK293 cells using bisP-nitrophenyl phosphate as a substrate at 5 uM; format: cell-based
Outline: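 bis-pNPP hydrolysis by purified His-tagged ATX (~40 nM) in Tris-buffered saline pH 7.8 with fatty-acid-free BSA 0.2 mg/mL. Bis-pNPP added as 2 mM stock, 3 h at room temperature. p-Nitrophenol read at 405 nm, corrected by 0 h absorbance. IC50 from 10 concentrations (0.025–100 μM); inhibition at 5 μM final; three independent experiments.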

- IC50 (Autotaxin [1]; read-out: IC50): 100000 nM
SMILES: COc1cc(/C=C2\SC(=O)N(Cc3ccccc3)C2=O)ccc1OCc1ccccc1

- IC50 (Autotaxin [2]): 29.6 nM
- inhibition (Autotaxin [3]): 100%
SMILES: O=C1S/C(=C\c2cccc(OCc3ccc(B(O)O)cc3)c2)C(=O)N1Cc1ccc(F)cc1

- IC50 (Autotaxin [1]; read-out: IC50): > 100000 nM
SMILES: O=C1S/C(=C\c2ccccc2)C(=O)N1Cc1ccc(F)cc1

- residual activity (Autotaxin [4]): 10%
- IC50 (Autotaxin [1]; read-out: IC50): 56 nM
- IC50 (Autotaxin [2]): 2500 nM
- inhibition (Autotaxin [5]): 85%
- Activity (Autotaxin [6]): 35%
- inhibition (Autotaxin [7]): 91%
- inhibition (Autotaxin [3]): 55%
SMILES: COc1cc(/C=C2\SC(=O)N(Cc3ccc(F)cc3)C2=O)ccc1OCc1ccc(C(=O)O)cc1

- residual activity (Autotaxin [4]): 9%
- IC50 (Autotaxin [1]; read-out: IC50): 248 nM
- IC50 (Autotaxin [2]): 2900 nM
- Activity (Autotaxin [6]): 29%
SMILES: COc1cc(/C=C2\SC(=O)N(Cc3ccccc3)C2=O)ccc1OCc1ccc(C(=O)O)cc1

- residual activity (Autotaxin [4]): 12%
- IC50 (Autotaxin [1]; read-out: IC50): 5870 nM
SMILES: COc1cc(/C=C2\SC(=O)N(Cc3ccc(F)cc3)C2=O)ccc1OCc1ccccc1

- residual activity (Autotaxin [4]): 31%
- IC50 (Autotaxin [1]; read-out: IC50): 60900 nM
SMILES: COC(=O)c1ccc(COc2ccc(/C=C3\SC(=O)N(Cc4ccc([N+](=O)[O-])cc4)C3=O)cc2OC)cc1

- IC50 (Autotaxin [2]): 28.3 nM
- inhibition (Autotaxin [3]): 99%
SMILES: O=C1S/C(=C\c2ccc(OCc3cccc(B(O)O)c3)cc2)C(=O)N1Cc1ccc(F)cc1

- residual activity (Autotaxin [4]): 33%
- IC50 (Autotaxin [1]; read-out: IC50): 18200 nM
- IC50 (Autotaxin [2]): 13600 nM
- Activity (Autotaxin [6]): 27%
SMILES: COc1cc(/C=C2\SC(=O)N(Cc3ccc(C(C)(C)C)cc3)C2=O)ccc1OCc1ccc(C(=O)O)cc1

- IC50 (Autotaxin [2]): 1630 nM
- Activity (Autotaxin [6]): 40%
SMILES: O=C(O)c1ccc(COc2ccc(/C=C3\SC(=O)N(Cc4ccc(F)cc4)C3=O)cc2)cc1

- IC50 (Autotaxin [1]; read-out: IC50): 261 nM
- inhibition (Autotaxin [5]): 66%
- inhibition (Autotaxin [7]): 71%
SMILES: O=C(CSc1nc2ccc(N3C(=O)c4ccccc4C3=O)cc2s1)Nc1cccc(Cl)c1

- IC50 (Autotaxin [1]; read-out: IC50): 68 nM
- inhibition (Autotaxin [5]): 85%
- inhibition (Autotaxin [7]): 83%
SMILES: COc1cc(/C=C2\SC(=O)N(Cc3ccc(Cl)cc3)C2=O)ccc1OCc1ccncc1

- IC50 (Autotaxin [2]): 11.9 nM
- inhibition (Autotaxin [3]): 100%
SMILES: O=C1S/C(=C\c2cccc(OCc3cccc(B(O)O)c3)c2)C(=O)N1Cc1ccc(F)cc1

- IC50 (Autotaxin [1]; read-out: IC50): > 100000 nM
SMILES: COC(=O)c1ccc(COc2ccc(/C=C3\SC(=O)N(Cc4ccc(C(C)(C)C)cc4)C3=O)cc2OC)cc1

- IC50 (Autotaxin [1]; hek293): Not Active
SMILES: O=C1S/C(=C\c2ccccc2)C(=O)N1Cc1ccc([N+](=O)[O-])cc1

- IC50 (Autotaxin [1]; read-out: IC50): > 100000 nM
SMILES: COc1cc(/C=C2\SC(=O)N(Cc3ccc([N+](=O)[O-])cc3)C2=O)ccc1OCc1ccccc1

- IC50 (Autotaxin [1]; read-out: IC50): > 100000 nM
SMILES: O=C1S/C(=C\c2ccc(OCc3ccccc3)cc2)C(=O)N1Cc1ccc([N+](=O)[O-])cc1

- IC50 (Autotaxin [1]; hek293): Not Active
SMILES: CC(C)(C)c1ccc(CN2C(=O)S/C(=C\c3ccccc3)C2=O)cc1

- IC50 (Autotaxin [1]; read-out: IC50): > 100000 nM
SMILES: CC(C)(C)c1ccc(CN2C(=O)S/C(=C\c3ccc(OCc4ccccc4)cc3)C2=O)cc1

- IC50 (Autotaxin [1]; read-out: IC50): 111 nM
- inhibition (Autotaxin [5]): 55%
- inhibition (Autotaxin [7]): 75%
SMILES: Cn1c(=O)n(C)c2cc(/C=C3\SC(=O)N(Cc4ccccc4)C3=O)ccc21

- residual activity (Autotaxin [4]): 32%
- IC50 (Autotaxin [1]; read-out: IC50): 2690 nM
SMILES: O=C1S/C(=C\c2ccc(OCc3ccccc3)cc2)C(=O)N1Cc1ccccc1

- residual activity (Autotaxin [4]): 37%
- IC50 (Autotaxin [1]; read-out: IC50): 700 nM
SMILES: O=C1S/C(=C\c2ccc(OCc3ccccc3)cc2)C(=O)N1Cc1ccc(F)cc1

- residual activity (Autotaxin [4]): 33%
- IC50 (Autotaxin [1]; read-out: IC50): 442 nM
- IC50 (Autotaxin [2]): > 5000 nM
- Activity (Autotaxin [6]): 56%
SMILES: COc1cc(/C=C2\SC(=O)N(Cc3ccc([N+](=O)[O-])cc3)C2=O)ccc1OCc1ccc(C(=O)O)cc1

- IC50 (Autotaxin [1]; hek293): Not Active
SMILES: COc1cc(/C=C2\SC(=O)N(Cc3ccc(C(C)(C)C)cc3)C2=O)ccc1OCc1ccccc1

- residual activity (Autotaxin [4]): 24%
- IC50 (Autotaxin [1]; read-out: IC50): 2690 nM
SMILES: COC(=O)c1ccc(COc2ccc(/C=C3\SC(=O)N(Cc4ccccc4)C3=O)cc2OC)cc1

- IC50 (Autotaxin [2]): > 5000 nM
- inhibition (Autotaxin [3]): 36%
SMILES: O=C1S/C(=C\c2ccc(OCc3ccccc3B(O)O)cc2)C(=O)N1Cc1ccc(F)cc1

- IC50 (Autotaxin [1]; read-out: IC50): 46 nM
- inhibition (Autotaxin [5]): 77%
- inhibition (Autotaxin [7]): 87%
SMILES: CC(C)Cc1ccc(-c2n[nH]c3c2C(c2ccc(N(C)C)cc2)C(C#N)=C(N)O3)cc1 (stereo not drawn)

- IC50 (Autotaxin [2]): > 5000 nM
- inhibition (Autotaxin [3]): 11%
SMILES: O=C1S/C(=C\c2cccc(OCc3ccccc3B(O)O)c2)C(=O)N1Cc1ccc(F)cc1

- inhibition (Autotaxin [3]): 38%
SMILES: COc1cc(/C=C2\SC(=O)N(Cc3ccccc3[N+](=O)[O-])C2=O)ccc1OCc1ccc(C(=O)O)cc1

- inhibition (Autotaxin [3]): 28%
SMILES: COc1cc(/C=C2\SC(=O)N(Cc3ccccc3C(F)(F)F)C2=O)ccc1OCc1ccc(C(=O)O)cc1

- IC50 (Autotaxin [2]): 1070 nM
- Activity (Autotaxin [6]): 7%
SMILES: O=C(O)c1cccc(COc2ccc(/C=C3\SC(=O)N(Cc4ccc(F)cc4)C3=O)cc2)c1

- inhibition (Autotaxin [3]): 13%
SMILES: COc1cc(/C=C2\SC(=O)N(Cc3ccncc3)C2=O)ccc1OCc1ccc(C(=O)O)cc1

- inhibition (Autotaxin [3]): 48%
SMILES: COc1cc(/C=C2\SC(=O)N(Cc3cccc([N+](=O)[O-])c3)C2=O)ccc1OCc1ccc(C(=O)O)cc1

- inhibition (Autotaxin [3]): 17%
SMILES: COc1cc(/C=C2\SC(=O)N(CC(=O)c3ccc([N+](=O)[O-])cc3)C2=O)ccc1OCc1ccc(C(=O)O)cc1

- inhibition (Autotaxin [3]): 21%
SMILES: COc1cc(/C=C2\SC(=O)N(Cc3ccc(C#N)cc3)C2=O)ccc1OCc1ccc(C(=O)O)cc1

- IC50 (Autotaxin [1]; read-out: IC50): > 100000 nM
SMILES: COC(=O)c1ccc(COc2ccc(/C=C3\SC(=O)N(Cc4ccc(F)cc4)C3=O)cc2OC)cc1

- residual activity (Autotaxin [4]): 39%
- inhibition (Autotaxin [5]): 67%
- inhibition (Autotaxin [7]): 80%
SMILES: CCCCCCCC/C=C\CCCCCCCC(=O)OC[C@@H](O)COP(=O)(O)O

- inhibition (Autotaxin [3]): 49%
SMILES: COc1cc(/C=C2\SC(=O)N(Cc3ccc(C(=O)O)cc3)C2=O)ccc1OCc1ccc(C(=O)O)cc1

- IC50 (Autotaxin [1]; read-out: IC50): 161 nM
- inhibition (Autotaxin [5]): 89%
- inhibition (Autotaxin [7]): 92%
SMILES: CCOc1cc(/C=C2\SC(=O)N(Cc3ccccc3)C2=O)ccc1OCc1ccc(C(=O)O)cc1

- inhibition (Autotaxin [3]): 13%
SMILES: COc1cc(/C=C2\SC(=O)N(Cc3cccc4ccccc34)C2=O)ccc1OCc1ccc(C(=O)O)cc1

- inhibition (Autotaxin [3]): 41%
SMILES: COc1cc(/C=C2\SC(=O)N(Cc3ccccc3F)C2=O)ccc1OCc1ccc(C(=O)O)cc1

- IC50 (Autotaxin [2]): 2050 nM
- Activity (Autotaxin [6]): 42%
SMILES: COc1cc(/C=C2\SC(=O)N(Cc3ccc(F)cc3)C2=O)ccc1OCc1cccc(C(=O)O)c1

- IC50 (Autotaxin [1]; read-out: IC50): > 100000 nM
SMILES: O=C1S/C(=C\c2ccccc2)C(=O)N1Cc1ccccc1
